Test results reported in publication PMC9364358 (RSC Advances, 2022).

Tests used:
HDAC6 = biological target: T1, HDAC6 (Homo sapiens, UniProt Q9UBN7); format: biochemical
T1 sequence (Q9UBN7 1-1215): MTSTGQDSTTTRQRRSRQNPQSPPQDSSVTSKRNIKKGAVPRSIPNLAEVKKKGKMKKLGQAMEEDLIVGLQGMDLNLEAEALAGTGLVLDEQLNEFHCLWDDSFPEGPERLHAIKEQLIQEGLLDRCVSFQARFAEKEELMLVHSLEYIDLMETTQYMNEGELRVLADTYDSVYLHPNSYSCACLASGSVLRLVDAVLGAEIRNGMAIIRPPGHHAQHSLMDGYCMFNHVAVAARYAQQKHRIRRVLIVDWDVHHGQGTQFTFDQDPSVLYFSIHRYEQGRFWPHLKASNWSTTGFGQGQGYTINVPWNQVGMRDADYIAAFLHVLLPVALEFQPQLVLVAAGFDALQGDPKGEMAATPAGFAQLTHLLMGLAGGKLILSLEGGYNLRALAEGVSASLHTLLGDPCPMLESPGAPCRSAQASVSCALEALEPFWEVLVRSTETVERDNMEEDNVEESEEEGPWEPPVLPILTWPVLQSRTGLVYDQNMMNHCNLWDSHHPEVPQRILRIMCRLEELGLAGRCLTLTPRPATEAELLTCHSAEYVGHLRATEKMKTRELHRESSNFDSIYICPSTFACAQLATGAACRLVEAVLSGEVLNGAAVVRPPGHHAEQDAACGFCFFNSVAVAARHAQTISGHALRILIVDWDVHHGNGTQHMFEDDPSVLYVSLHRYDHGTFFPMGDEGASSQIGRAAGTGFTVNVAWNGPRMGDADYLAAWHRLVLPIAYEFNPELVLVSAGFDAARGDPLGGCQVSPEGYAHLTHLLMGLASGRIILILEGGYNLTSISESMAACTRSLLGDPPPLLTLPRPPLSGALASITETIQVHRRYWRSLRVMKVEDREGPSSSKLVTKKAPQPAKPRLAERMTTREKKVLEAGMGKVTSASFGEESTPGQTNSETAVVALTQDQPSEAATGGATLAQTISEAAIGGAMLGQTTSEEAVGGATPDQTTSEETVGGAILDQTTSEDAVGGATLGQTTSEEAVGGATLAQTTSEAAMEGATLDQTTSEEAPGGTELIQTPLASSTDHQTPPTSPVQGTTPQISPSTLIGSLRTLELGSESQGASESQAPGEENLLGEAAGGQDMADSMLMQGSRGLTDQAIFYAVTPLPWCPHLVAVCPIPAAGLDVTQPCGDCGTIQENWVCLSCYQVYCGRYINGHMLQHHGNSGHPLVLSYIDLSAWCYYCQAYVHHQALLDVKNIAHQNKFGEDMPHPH
How it was run: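 HDAC6 enzyme was incubated 30 min with test compound at graded concentrations (DMSO) and HDAC substrate 2 (200 μM stock) in HDAC assay buffer with BSA (1 mg mL−1 stock). The reaction was stopped with HDAC assay developer for 15 min at room temperature, and fluorescence was read at 485/528 nm. A reference HDAC inhibitor served as positive control.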

HDACs = test: Fluorometric HDAC activity assay; format: cell-based; conditions: MCF-7 cells, 30 μM, 2 h
How it was run: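 MCF-7 cells grown in RPMI-1640 with 10% FBS and 1% penicillin at 37 °C, 5% CO2, then seeded at 5 × 10^3 cells/well. After 24 h, medium was replaced, and HDAC substrate plus test compound (final 30 μM) or trichostatin A was added for 2 h. Developer mix was then added for 30 min at 37 °C, and fluorescence was read (ex 368 nm, em 442 nm).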

MOPC-315 cell line = test: Cytotoxicity; format: cell-based

SMILES: O=C(/C=C/c1cccc(S(=O)(=O)Nc2ccccc2)c1)NO [Belinostat]
- inhibition at 5 µM (HDAC6): 64.5%
- pan-HDAC inhibitory activity (HDAC activity, fluorescence signal) (HDACs): the activity was decreased
- IC50 (MOPC-315 cell line; Mus musculus, MOPC 315, 24 h, MOPC-315 cell line, 24 h incubation): 318 ± 49 nM
- Fold change (MOPC-315 cell line; potency relative to belinostat (belinostat = 1.000), MOPC-315): 1.000
